Laboratory results from ChEMBL document CHEMBL1145493, “Exposure-response analyses of tigecycline efficacy in patients with complicated skin and skin-structure infections” (Antimicrob Agents Chemother, 2007).
Converted amounts (≈) assume the structure as drawn.

What was measured:
[1] = AUC at 24 hrs steady state in patient with complicated skin and skin structure infection at 50 mg loading dose followed by 25 mg every 12 hrs; format: ADME, organism-based; design: time < 24 hr, dose 50 mg; conditions: human, plasma
Method in brief: (§1)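 Tigecycline given i.v. for 7 to 14 days. Levels were measured by validated LC-MS/MS (LLOQ 10 ng/ml). Steady-state AUC24 was derived from a population PK model in evaluable patients pooled from three trials.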

[2] = AUC at 24 hrs steady state in patient with complicated skin and skin structure infection at 100 mg loading dose followed by 50 mg every 12 hrs; format: ADME, organism-based; design: dose 100 mg, time < 24 hr; conditions: human, plasma; method in brief: as §1
[3] = AUC (24 hrs)/MIC in patient with baseline skin pathogens at 100 mg loading dose followed by 50 mg every 12 hrs; format: ADME, cell-free; conditions: human, plasma
Method in brief: (§2)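 Per-patient ratio of model-derived steady-state AUC24 to the MIC of the baseline pathogen. The AUC24 came from population PK analysis of serum LC-MS/MS levels sampled predose and at 1, 3 and 6 h. MICs were set centrally by CLSI broth dilution in fresh media on isolates taken at baseline, with i.v. dosing over 7 to 14 days.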

Acinetobacter baumannii = test: Antibacterial activity against Acinetobacter baumannii; format: functional
Method in brief: (§3)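 Baseline isolates from cSSSI patients in three pooled tigecycline trials (one phase 2, two phase 3) were identified and susceptibility-tested at a central laboratory. MICs were determined by broth dilution in fresh media following Clinical and Laboratory Standards Institute guidelines.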

Klebsiella pneumoniae = test: Antibacterial activity against Klebsiella pneumoniae; format: functional; method in brief: as §3
Staphylococcus aureus = test: Antibacterial activity against Staphylococcus aureus; format: functional; method in brief: as §3
Enterobacter cloacae = test: Antibacterial activity against Enterobacter cloacae; format: functional; method in brief: as §3
Streptococcus pyogenes = test: Antibacterial activity against Streptococcus pyogenes; format: functional
Method in brief: (§4)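 MICs for baseline pathogens isolated from patients with complicated skin and skin-structure infections. Isolates went to a central laboratory for identification and susceptibility testing by CLSI broth dilution in fresh media.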

[4] = tested on: Streptococcus dysgalactiae subsp. equisimilis; test: Antibacterial activity against Streptococcus equisimilis; format: functional; method in brief: as §4
Klebsiella oxytoca = test: Antibacterial activity against Klebsiella oxytoca; format: functional; method in brief: as §4
[5] = AUC (24 hrs)/MIC in patient with baseline skin pathogens at 50 mg loading dose followed by 25 mg every 12 hrs; format: ADME, cell-free; conditions: human, plasma; method in brief: as §2
[6] = tested on: Acinetobacter calcoaceticus; test: Antibacterial activity against Acinetobacter calcoaceticus; format: functional; method in brief: as §4
[7] = tested on: Acinetobacter haemolyticus; test: Antibacterial activity against Acinetobacter haemolyticus; format: functional; method in brief: as §4
Escherichia coli = test: Antibacterial activity against Escherichia coli; format: functional; method in brief: as §3
[8] = tested on: Streptococcus dysgalactiae; test: Antibacterial activity against Streptococcus dysgalactiae; format: functional; method in brief: as §4
Enterococcus faecium = test: Antibacterial activity against Enterococcus faecium; format: functional; method in brief: as §4
Citrobacter freundii = test: Antibacterial activity against Citrobacter freundii; format: functional; method in brief: as §4
Proteus mirabilis = test: Antibacterial activity against Proteus mirabilis; format: functional; method in brief: as §4
[9] = tested on: Streptococcus constellatus; test: Antibacterial activity against Streptococcus constellatus; format: functional; method in brief: as §4
[10] = tested on: Streptococcus intermedius; test: Antibacterial activity against Streptococcus intermedius; format: functional; method in brief: as §4
Enterococcus faecalis = test: Antibacterial activity against Enterococcus faecalis; format: functional; method in brief: as §4
Citrobacter koseri = test: Antibacterial activity against Citrobacter koseri; format: functional; method in brief: as §4
Streptococcus agalactiae = test: Antibacterial activity against Streptococcus agalactiae; format: functional; method in brief: as §4
Streptococcus anginosus = test: Antibacterial activity against Streptococcus anginosus; format: functional; method in brief: as §4
Serratia marcescens = test: Antibacterial activity against Serratia marcescens; format: functional; method in brief: as §4
Pseudomonas aeruginosa = test: Antibacterial activity against Pseudomonas aeruginosa; format: functional; method in brief: as §3

CN(C)c1cc(NC(=O)CNC(C)(C)C)c(O)c2c1C[C@H]1C[C@H]3[C@H](N(C)C)C(O)=C(C(N)=O)C(=O)[C@@]3(O)C(O)=C1C2=O [TIGECYCLINE]
AUC at 24 h [1]: 2660 ng·h/mL
AUC at 24 h [2]: 5390 ng·h/mL
RatioAUC/MIC [3]: 32.5
MIC (Acinetobacter baumannii): 0.25 µg/mL (≈ 0.427 µM)
MIC (Klebsiella pneumoniae): 0.5 µg/mL (≈ 0.854 µM)
MIC (Staphylococcus aureus): 0.06 µg/mL (≈ 0.102 µM)
MIC (Enterobacter cloacae): 1 µg/mL (≈ 1.71 µM)
MIC (Streptococcus pyogenes): 0.06 µg/mL (≈ 0.102 µM)
MIC [4]: 0.06 µg/mL (≈ 0.102 µM)
MIC (Klebsiella oxytoca): 0.5 µg/mL (≈ 0.854 µM)
RatioAUC/MIC [5]: 13.3
MIC [6]: 0.25 µg/mL (≈ 0.427 µM)
MIC [7]: 0.5 µg/mL (≈ 0.854 µM)
MIC (Escherichia coli): 0.25 µg/mL (≈ 0.427 µM)
MIC [8]: 0.12 µg/mL (≈ 0.205 µM)
MIC (Enterococcus faecium): 0.06 µg/mL (≈ 0.102 µM)
MIC (Citrobacter freundii): 0.5 µg/mL (≈ 0.854 µM)
MIC (Proteus mirabilis): 2 µg/mL (≈ 3.41 µM)
MIC [9]: 0.12 µg/mL (≈ 0.205 µM)
MIC [10]: 0.06 µg/mL (≈ 0.102 µM)
MIC (Enterococcus faecalis): 0.12 µg/mL (≈ 0.205 µM)
MIC (Citrobacter koseri): 0.5 µg/mL (≈ 0.854 µM)
MIC (Streptococcus agalactiae): 0.06 µg/mL (≈ 0.102 µM)
MIC (Streptococcus anginosus): 0.06 µg/mL (≈ 0.102 µM)
MIC (Serratia marcescens): 1 µg/mL (≈ 1.71 µM)
MIC (Pseudomonas aeruginosa): 8 µg/mL (≈ 13.7 µM)
